The nature of data set [1]: melting temperature; fluorescence melt of hairpins on a sequencing array, two-state fit, raised by 9.35 °C to match UV melts. The settings on record: sodium 0.088 M. Put shortly: (§1)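 Hairpins were imaged by Cy3 fluorescence on a sequenced MiSeq flow cell with annealed Cy3 and quencher oligos, in 50 mM Na-HEPES pH 8.0, 25 mM NaCl, in 2.5 °C steps up to 60 °C. Bootstrapped two-state fits of normalised signals gave melting temperature and folding enthalpy. Four replicates were combined by inverse variance, and fitted temperatures were raised by 9.35 °C to match UV melts.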

Data set [2] can be described thus: folding enthalpy; higher = less favourable; fluorescence melt of hairpins on a sequencing array, two-state fit. The conditions noted are these: sodium 0.088 M. In outline: as §1

GCAGTGCGAAAGCTCCGC ((.(.((....)).).)): the Tm in data set [1] stood at 47.9 °C. In addition, in data set [2], the folding enthalpy is -11.9 kcal/mol.
In the same order, the values of TTCCAGAAATGGAA (((((....))))) are 31 °C and -9.36 kcal/mol.
As to GCGGATTCCGC ((((...)))), the Tm in data set [1] stood at 54.3 °C. Moreover, the folding enthalpy in data set [2] is -24.9 kcal/mol.
For AGGACGAAAGTCCT (((((....))))) the same measures were 68.5 °C and -20.3 kcal/mol.
As for GCCGGTCGAAAGACTGGC (((.(((....))).))), the Tm in data set [1] was found to be 68.3 °C. Also, the folding enthalpy in data set [2] is -32 kcal/mol.
In the same order, the values of GACCATGGAAACATGGTC (((((((....))))))) are 65.1 °C and -43.1 kcal/mol.
Regarding GCTGTGCGAAAGCGAAGC (((..((....))..))), in data set [1], the Tm stood at 52.6 °C. Moreover, the folding enthalpy in data set [2] is -17.9 kcal/mol.
In the same order, the values of GTTATGCGAAAGCAAAAC (((.(((....))).))) are 41.2 °C and -21 kcal/mol.
For GATCTAATCATAGATC ((((((....)))))) the same measures were 38.6 °C and -34.8 kcal/mol.
For GTCAGGGGAAACTCTGGC (.(((.(....).))).) the same measures were 36.4 °C and -24.5 kcal/mol.
In the case of GCGCGAGGAAACCCGCGC (((((.(....).))))), the Tm in data set [1] worked out at 69.1 °C. For the same sequence, in data set [2], the folding enthalpy is -33.8 kcal/mol.
For GTGACAGGAAACTGTCAC (((((((....))))))) the same measures were 65.2 °C and -42.1 kcal/mol.
In the same order, the values of GCATCGGGAAACCGACAC (..((((....))))..) are 25.8 °C and -11.9 kcal/mol.
CGGTCGGAAACGAACCG ((((((....))).))): the Tm in data set [1] was determined as 51.6 °C. Also, the folding enthalpy in data set [2] is -33.3 kcal/mol.
For GTGCGTCGAAAGACTCAC (((.(((....))).))) the same measures were 49.6 °C and -40.2 kcal/mol.
For GTTCACGAAAGTGAAC ((((((....)))))) the same measures were 68.4 °C and -34.7 kcal/mol.
Take GGGCTAGGAAACTGGTCC ((.(.((....)).).)): in data set [1], the Tm was found to be 41 °C. Also, the folding enthalpy in data set [2] was -33.6 kcal/mol.
For GAATTGGGAAACCAATCC (.(((((....))))).) the same measures were 29.8 °C and -14.6 kcal/mol.
In the same order, the values of GTAGTCGAAAGACGATAC ((((((....)))..))) are 35.6 °C and -13 kcal/mol.
Regarding GTCATAACGAAAGTTGAC (((..(((....)))))), the Tm in data set [1] turned out to be 37.2 °C. Moreover, the folding enthalpy in data set [2] was -24.4 kcal/mol.
GGAACTGGAAACAGTTTC (.(((((....))))).): in data set [1], the Tm worked out at 46.2 °C. In addition, in data set [2], the folding enthalpy is -27.7 kcal/mol.
In the same order, the values of GCTTAACGAAAGTTTAGC (((.(((....))).))) are 46.4 °C and -30.5 kcal/mol.
For GTTGTAACGAAAGTTAAC (((..(((....)))))) the same measures were 37.9 °C and -26.1 kcal/mol.
For GTTACTCGAAAGAGAAAC (((.(((....))).))) the same measures were 41.9 °C and -28.2 kcal/mol.
In the case of GCGTAATTACGC ((((....)))), the Tm in data set [1] turned out to be 51.7 °C. In data set [2], the folding enthalpy was -30 kcal/mol.
For GGCACCGGAAACGACGCC (((..((....))..))) the same measures were 42 °C and -29.9 kcal/mol.
In the same order, the values of GACGCCGAAAGGCCCGTC ((((((....)))..))) are 37 °C and -13.9 kcal/mol.
For GATCCGAATTCGGATC ((((((....)))))) the same measures were 60.2 °C and -43.3 kcal/mol.
For GGACGTCGAAAGACTTCC (((.(((....))).))), the Tm in data set [1] is 48.1 °C. Also, the folding enthalpy in data set [2] was -29.9 kcal/mol.
In the same order, the values of GGCAGTGGAAACGCTGCC (((((.(....).))))) are 62.7 °C and -42.3 kcal/mol.
For GACTTTGCGAAAGCAGTC (((..(((....)))))) the same measures were 32.8 °C and -14.4 kcal/mol.
Turning to GCCCTGGGAAACCAGAGC ((.((((....)))).)), in data set [1], the Tm is 45.5 °C. Besides, the folding enthalpy in data set [2] is -28.7 kcal/mol.
GATATAGGAAACTGTATC ((((.((....)).)))): the Tm in data set [1] worked out at 34.6 °C. Further, the folding enthalpy in data set [2] is -21.4 kcal/mol.
For GACTATGGAAACATAGTC (((((((....))))))), in data set [1], the Tm turned out to be 54.5 °C. For the same sequence, the folding enthalpy in data set [2] was -46.8 kcal/mol.
For GATCAATTAGTTGATC ((((((....)))))) the same measures were 45.6 °C and -35 kcal/mol.
In the same order, the values of GATCACCGAAAGGTTATC (((.(((....))).))) are 40.4 °C and -27.7 kcal/mol.
For GCGTTGGCACGC ((((....)))) the same measures were 50 °C and -17.2 kcal/mol.
Turning to GATCAAACAGTTGATC ((((((....)))))), the Tm in data set [1] was 38.5 °C. In data set [2], the folding enthalpy is -25.8 kcal/mol.
On to GCCCCGGGAAACCAGGGC ((((.((....)).)))), for which the Tm in data set [1] stood at 55.5 °C. For the same sequence, the folding enthalpy in data set [2] was -33 kcal/mol.
In the same order, the values of GATCCTGCGAGGATC ((((((...)))))) are 53.9 °C and -33.7 kcal/mol.
In the same order, the values of GATCTAAAGTTAGATC ((((((....)))))) are 36.7 °C and -26.1 kcal/mol.
For GGACCCGAAAGGGTTCC ((((((....))).))) the same measures were 59.7 °C and -16.8 kcal/mol.
With GCACTTGGAAACAAGTGC (((((((....))))))), the Tm in data set [1] came to 67.7 °C. Further, the folding enthalpy in data set [2] was -34.6 kcal/mol.
In the same order, the values of GAATGCGAAAGCACCTTC ((((((....)))..))) are 33.2 °C and -11.2 kcal/mol.
GATCGAGCCTCGATC ((((((...)))))): the Tm in data set [1] was found to be 52.8 °C. Also, in data set [2], the folding enthalpy was -34.9 kcal/mol.
As to GATCTTATTAAAGATC ((((((....)))))), the Tm in data set [1] came to 42.8 °C. Moreover, the folding enthalpy in data set [2] was -30.7 kcal/mol.
In the same order, the values of GCTCCGCGAAAGCATAGC (((..((....))..))) are 33.1 °C and -10.1 kcal/mol.
For GATCTCCGTAGAGATC ((((((....)))))) the same measures were 55.1 °C and -42 kcal/mol.
For GCGGTGTTCCGC ((((....)))) the same measures were 65.7 °C and -20 kcal/mol.
Consider GTTCCCGAAAGGGTGAAC ((((((....)))..))), for which the Tm in data set [1] was 35.5 °C. In addition, in data set [2], the folding enthalpy is -12.5 kcal/mol.
In the same order, the values of GTTGGAGCGAAAGCTAAC (((..(((....)))))) are 36.9 °C and -21.4 kcal/mol.
Take GAAGCCGAAAGGCGCTTC ((((((....)))..))): in data set [1], the Tm worked out at 56.2 °C. The folding enthalpy in data set [2] is -14.1 kcal/mol.
For GAGCCCGAAAGGGTCCTC ((((((....)))..))) the same measures were 42.5 °C and -13.2 kcal/mol.
For GACCAACGAAAGTTGTC (((.(((....)))))) the same measures were 40.8 °C and -14.5 kcal/mol.
GTGAACGAAAGTTATCAC ((((((....)))..))): the Tm in data set [1] is 31 °C. The folding enthalpy in data set [2] is -13.2 kcal/mol.
For GATCGATGGTCGATC ((((((...)))))) the same measures were 50.6 °C and -29.4 kcal/mol.
For GCTAGCCGAAAGGCGAGC (((.(((....))).))) the same measures were 67.2 °C and -30.9 kcal/mol.
In the same order, the values of GATCTAACACTAGATC ((((((....)))))) are 36.9 °C and -24.6 kcal/mol.
For the sequence GTCCACCGAAAGGTGAC (((.(((....)))))), the Tm in data set [1] worked out at 46.1 °C. Further, in data set [2], the folding enthalpy was -12.5 kcal/mol.
In the same order, the values of GGTGAGGGAAACTTCGCC ((.((.(....).)).)) are 35.7 °C and -23.7 kcal/mol.
In the same order, the values of GATCAACACGTTGATC ((((((....)))))) are 53.6 °C and -40.2 kcal/mol.
For GGGGGCGAAAGCCCGCCC ((((((....)))..))) the same measures were 55.6 °C and -9.36 kcal/mol.
Consider GCTGGGCGAAAGCCACGC ((..(((....)))..)), for which, in data set [1], the Tm is 48 °C. Also, the folding enthalpy in data set [2] was -15.6 kcal/mol.
As for GAACCTGGAAACAAGTTC ((((.((....)).)))), the Tm in data set [1] stood at 26.8 °C. The folding enthalpy in data set [2] is -15.9 kcal/mol.
As to GCTGAGCGAAAGCTGAGC (((.(((....))).))), in data set [1], the Tm was 55 °C. In addition, the folding enthalpy in data set [2] is -40.4 kcal/mol.
In the same order, the values of GTCAACGGAAACGTTGAC (((((((....))))))) are 69 °C and -45.2 kcal/mol.
For GCCGGTGGAAACATCGGC ((((.((....)).)))) the same measures were 58.9 °C and -45.8 kcal/mol.
For GTCACCTCGAAAGAGGAC (((..(((....)))))) the same measures were 26.9 °C and -9.82 kcal/mol.
Take GAAGTGGGAAACTGCTTC ((((..(....)..)))): in data set [1], the Tm is 39.6 °C. Moreover, the folding enthalpy in data set [2] is -26.1 kcal/mol.
For GCGGTCGAAAGACCCCGC ((((((....)))..))) the same measures were 47.5 °C and -14.9 kcal/mol.
In the same order, the values of GTAACTCGAAAGAGGTAC (((.(((....))).))) are 51.6 °C and -28.7 kcal/mol.
Turning to GCAAAAGGAAACCTTTGC (((((.(....).))))), in data set [1], the Tm was determined as 39.6 °C. Moreover, the folding enthalpy in data set [2] is -30.4 kcal/mol.
Turning to GCGGACTCCGC ((((...)))), the Tm in data set [1] came to 52 °C. Also, the folding enthalpy in data set [2] is -20.5 kcal/mol.
For GGACACGAAAGTGCTCC ((((((....))).))) the same measures were 50.1 °C and -22.5 kcal/mol.

Source of the values: the array DNA melting data of Ke et al. (doi:10.1101/2024.01.08.574731).
